Results on 12 molecules are retold here after ChEMBL document CHEMBL1148387, “DNA-targeted 1,2,4-benzotriazine 1,4-dioxides: potent analogues of the hypoxia-selective cytotoxin tirapazamine” (J Med Chem, 2004).

Assay [1] concerns HT-29. Nature of the assay: Concentration required to kill aerobic HT-29 human colon carcinoma cells in vitro. Type of assay: functional, cell-based. An outline of the steps: (§1)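 HT-29 cells tested simultaneously under oxic and hypoxic conditions in a 96-well SRB proliferation assay; TPZ internal control at front and back of assay (n = 2); 8-methyl-5-nitroquinoline second control confirming strict hypoxia. IC50 pooled from seven independent experiments as interexperimental means (mean ± SEM, n ≥ 2).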

Assay [2] concerns SCC-7. The assay can be described thus: Concentration required to kill hypoxic mouse SCCVII cells in vitro. Type of assay: functional. An outline of the steps:
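Mouse SCCVII tumour cells exposed to drug for 1 h under hypoxic (anoxic) conditions; clonogenic survival; C10 = concentration reducing plating efficiency to 10% of controls. Values corrected for interexperimental variation in hypoxia using TPZ internal standard: C10(calc) = C10(meas) × [C10(TPZ,mean)/C10(TPZ,meas)].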

Assay [3] is described as follows: Hypoxic cytotoxicity ratio was measured as IC50 aerobic/IC50 hypoxic. Type of assay: functional. An outline of the steps: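 HT-29 cells, SRB proliferation assay with each compound run simultaneously under aerobic and hypoxic conditions; intraexperimental ratio IC50(aerobic)/IC50(hypoxic).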
The nature of assay [4]: Hypoxic cytotoxicity ratio was measured as C10 aerobic/C10 hypoxic. The format is functional. In a few lines:
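Mouse SCCVII cells, 1 h drug exposure under aerobic and hypoxic conditions in the same experiment, clonogenic survival; intraexperimental ratio C10(aerobic)/C10(hypoxic), C10 being the concentration giving 10% plating efficiency of controls.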

For assay [5], the system named is SCC-7. The assay can be described thus: Concentration required to kill aerobic mouse SCCVII cells in vitro. Type of assay: functional. In a few lines:
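Mouse SCCVII tumour cells exposed to drug for 1 h under aerobic conditions; clonogenic survival read-out; C10 = concentration reducing plating efficiency to 10% of controls (one-log kill).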

Assay [6] concerns HT-29. The assay can be described thus: Concentration required to kill hypoxic HT-29 human colon carcinoma cells in vitro. The format is functional, cell-based. In a few lines:
as §1

For the molecule `Cc1cccc2cc3cccc(C(=O)NCCCN(C)CCCNc4n[n+]([O-])c5ccccc5[n+]4[O-])c3nc12`, the IC50 (as a rule, the concentration that gives 50% inhibition) in the assay with HT-29 [1] was determined as 8400 nM; with HT-29 [6] it was 95 nM. The results for the C10 in the assay on SCC-7 [2] and with SCC-7 [5] were 0.18 µM and above 30 µM, respectively. Besides, the Ratio is recorded as 88.4 in assay [3] and above 167 in assay [4].
Take `CN(CCCNC(=O)c1cccc2cc3ccccc3nc12)CCCNc1n[n+]([O-])c2ccccc2[n+]1[O-]`: the IC50 in the assay on HT-29 [1] amounted to 5350 nM; in the assay with HT-29 [6], 43 nM. In addition, the C10 was found to be 0.82 µM with SCC-7 [2] and 42 µM in the assay on SCC-7 [5]. The results for the Ratio in assay [3] and in assay [4] were 124 and 51.5, respectively.
For the molecule `O=C(NCCOCCNc1n[n+]([O-])c2ccccc2[n+]1[O-])c1cccc2cc3ccccc3nc12`, the IC50 in the assay with HT-29 [1] turned out to be 72500 nM; in the assay with HT-29 [6] it was 5700 nM. The C10 is 12.4 µM in the assay on SCC-7 [2] and 630 µM in the assay on SCC-7 [5]. Further, the Ratio in assay [3] is 12.8; in assay [4] it was 50.8.
On to `O=C(NCCCNCCCNc1n[n+]([O-])c2ccccc2[n+]1[O-])c1cccc2cc3ccccc3nc12`, for which the IC50 in the assay on HT-29 [1] came out at 5700 nM; in the assay on HT-29 [6] it was 65 nM. The C10 in the assay with SCC-7 [2] stood at 0.51 µM; in the assay on SCC-7 [5], 6.4 µM. Besides, the values for the Ratio in assay [3] and in assay [4] were 87.5 and 12.5, respectively.
As to `CN(CCCNC(=O)c1cccc2ccc(-c3ccncc3)nc12)CCCNc1n[n+]([O-])c2ccccc2[n+]1[O-]`, the IC50 worked out at 12000 nM in the assay on HT-29 [1] and 110 nM in the assay on HT-29 [6]. The values for the C10 in the assay with SCC-7 [2] and in the assay with SCC-7 [5] were 1.79 µM and 14 µM, respectively. The Ratio in assay [3] is 107; in assay [4], 7.8.
Regarding `CN(CCNC(=O)c1cccc2cc3ccccc3nc12)CCNc1n[n+]([O-])c2ccccc2[n+]1[O-]`, the IC50 was 15700 nM with HT-29 [1] and 180 nM with HT-29 [6]. The C10 with SCC-7 [2] came to 0.93 µM; in the assay with SCC-7 [5] it was 400 µM. The Ratio in assay [3] was determined as 87; in assay [4], 431.
For the molecule `CN(CCCNC(=O)c1cccc2cccnc12)CCCNc1n[n+]([O-])c2ccccc2[n+]1[O-]`, the IC50 in the assay on HT-29 [1] was determined as 36300 nM; with HT-29 [6], 590 nM. Further, the C10 came to 6.5 µM with SCC-7 [2] and 90 µM in the assay with SCC-7 [5]. The Ratio in assay [3] was determined as 61.2; in assay [4], 13.9.
As for `O=C(NCCNCCNc1n[n+]([O-])c2ccccc2[n+]1[O-])c1cccc2cc3ccccc3nc12`, the IC50 was determined as 7800 nM in the assay with HT-29 [1] and 79 nM with HT-29 [6]. Also, the C10 came to 1.16 µM in the assay on SCC-7 [2] and 56 µM in the assay on SCC-7 [5]. In addition, the Ratio in assay [3] is given as 98.6; in assay [4], 48.2.
`[O-][n+]1nc(NCCCCCCNc2c3ccccc3nc3ccccc23)[n+]([O-])c2ccccc21`: the IC50 in the assay with HT-29 [1] is 620 nM; with HT-29 [6] it was 16 nM. The C10 in the assay on SCC-7 [2] came to 0.61 µM; in the assay on SCC-7 [5], 9.6 µM. Besides, the Ratio in assay [3] is listed as 39.7; in assay [4] it was 15.7.
For the molecule `CN(CCCNC(=O)c1cccc2nc3ccccc3nc12)CCCNc1n[n+]([O-])c2ccccc2[n+]1[O-]`, the IC50 with HT-29 [1] worked out at 590 nM; in the assay on HT-29 [6] it was 120 nM. Moreover, the C10 in the assay on SCC-7 [2] worked out at 1.07 µM; with SCC-7 [5], 9.4 µM. Moreover, the Ratio was found to be 4.9 in assay [3] and 8.8 in assay [4].
On to `Cc1cccc2nc3cccc(C(=O)NCCCN(C)CCCNc4n[n+]([O-])c5ccccc5[n+]4[O-])c3nc12`, for which the IC50 turned out to be 560 nM in the assay with HT-29 [1] and 18 nM in the assay with HT-29 [6]. Besides, the C10 with SCC-7 [2] was 0.35 µM; in the assay on SCC-7 [5], 7.4 µM. The values for the Ratio in assay [3] and in assay [4] were 31 and 21.1, respectively.
Take `Nc1n[n+]([O-])c2ccccc2[n+]1[O-]` [TIRAPAZAMINE]: the values for the IC50 in the assay with HT-29 [1] and in the assay with HT-29 [6] were 387000 nM and 6200 nM, respectively. Further, the values for the C10 in the assay with SCC-7 [2] and in the assay on SCC-7 [5] were 10.2 µM and 2644 µM, respectively. Further, the values for the Ratio in assay [3] and in assay [4] were 62 and 258, respectively.
